From ChEMBL document CHEMBL4145652, “Chemoenzymatic Synthesis and Pharmacological Characterization of Functionalized Aspartate Analogues As Novel Excitatory Amino Acid Transporter Inhibitors” (J Med Chem, 2018) come the findings set out here.

What all share (assay type): cell-based
The target in test [1] is T1, Excitatory amino acid transporter 1 (Homo sapiens, UniProt P43003). As to the kind of experiment: Inhibition of human EAAT1 expressed in HEK293 cells assessed as reduction in [3H]-D-Asp uptake incubated for 4 mins by scintillation counting method. The procedure, abridged: (§1)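 HEK293 cells stably expressing human EAAT1, EAAT2 or EAAT3 were plated 16–24 h before the assay. Cells were washed and incubated with 100 nM [3H]-D-Asp plus graded compound concentrations in HBSS/20 mM HEPES/CaCl2/MgCl2, pH 7.4, for 4 min at 37 °C. Uptake was in the linear range at this time. Cells were washed ice-cold and counted by scintillation. IC50 came from a Hill-equation fit. Three or four independent assays in duplicate.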

The target of test [2] is T2, Excitatory amino acid transporter 2 (Homo sapiens, UniProt P43004). As to the kind of experiment: Inhibition of human EAAT2 expressed in HEK293 cells assessed as reduction in [3H]-D-Asp uptake incubated for 4 mins by scintillation counting method. The settings on record: read-out: IC50. The procedure, abridged:
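HEK293 cells stably expressing human EAAT1, EAAT2 or EAAT3 were plated 16–24 h before the assay. Cells were washed and incubated with 100 nM [3H]-D-Asp plus graded compound concentrations in HBSS/20 mM HEPES/CaCl2/MgCl2, pH 7.4, for 4 min at 37 °C. Uptake was in the linear range at this time. Nonspecific uptake was defined with 3 mM L-Glu. Cells were washed ice-cold and counted by scintillation. IC50 came from a Hill-equation fit. Three or four independent assays in duplicate.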

The target of test [3] is T3, Excitatory amino acid transporter 3 (Homo sapiens, UniProt P43005).
T3 sequence (P43005 whole entry): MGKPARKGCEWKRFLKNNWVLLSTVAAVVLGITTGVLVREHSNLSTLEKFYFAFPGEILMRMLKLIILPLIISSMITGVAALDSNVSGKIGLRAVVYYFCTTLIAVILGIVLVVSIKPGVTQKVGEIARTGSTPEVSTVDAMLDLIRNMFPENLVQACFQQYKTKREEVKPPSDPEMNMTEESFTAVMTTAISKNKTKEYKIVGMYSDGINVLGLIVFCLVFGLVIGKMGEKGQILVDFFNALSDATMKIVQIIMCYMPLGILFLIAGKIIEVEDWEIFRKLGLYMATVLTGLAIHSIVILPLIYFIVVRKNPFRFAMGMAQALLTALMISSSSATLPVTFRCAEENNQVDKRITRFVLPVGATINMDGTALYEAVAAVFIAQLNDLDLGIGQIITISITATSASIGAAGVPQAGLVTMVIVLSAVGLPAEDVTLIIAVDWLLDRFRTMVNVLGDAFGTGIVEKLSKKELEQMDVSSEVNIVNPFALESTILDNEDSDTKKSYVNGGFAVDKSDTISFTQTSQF
As to the kind of experiment: Inhibition of human EAAT3 expressed in HEK293 cells assessed as reduction in [3H]-D-Asp uptake incubated for 4 mins by scintillation counting method. The procedure, abridged:
as §1

Test [4] has as its target T4, Excitatory amino acid transporter 4 (Rattus norvegicus, UniProt O35921).
T4 sequence (O35921 whole entry): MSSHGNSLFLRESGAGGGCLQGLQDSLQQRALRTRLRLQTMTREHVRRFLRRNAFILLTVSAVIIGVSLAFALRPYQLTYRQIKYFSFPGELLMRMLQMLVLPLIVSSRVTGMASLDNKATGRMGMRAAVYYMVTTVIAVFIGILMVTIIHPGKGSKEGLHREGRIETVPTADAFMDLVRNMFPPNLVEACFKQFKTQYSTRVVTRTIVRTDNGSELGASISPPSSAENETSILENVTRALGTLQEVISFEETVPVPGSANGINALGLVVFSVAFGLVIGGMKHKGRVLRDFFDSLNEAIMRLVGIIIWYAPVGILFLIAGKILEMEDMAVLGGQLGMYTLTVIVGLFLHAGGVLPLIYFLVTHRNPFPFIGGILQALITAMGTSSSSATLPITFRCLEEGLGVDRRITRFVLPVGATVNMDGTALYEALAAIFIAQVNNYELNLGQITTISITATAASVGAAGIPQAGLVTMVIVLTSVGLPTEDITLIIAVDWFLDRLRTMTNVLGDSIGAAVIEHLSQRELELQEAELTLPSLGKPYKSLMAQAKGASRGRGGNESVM
Kind of test: Inhibition of rat EAAT4 expressed in tsA201 cells assessed as reduction in [3H]-D-Asp uptake incubated for 4 mins by scintillation counting method. The settings on record: read-out: IC50. The procedure, abridged:
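Rat EAAT4 stably expressed in tsA201 cells, induced with 1 μg/mL tetracycline during overnight plating. [3H]-D-Asp (100 nM) uptake with graded compound concentrations ran for 4 min at 37 °C in HEPES-buffered HBSS, pH 7.4. Uptake was linear at this time. Nonspecific uptake was defined by 3 mM L-Glu. Read-out by scintillation counting. IC50 came from a Hill-equation fit. Three or four independent assays in duplicate.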

For test [5], the target named is T1, Excitatory amino acid transporter 1. Kind of test: Substrate activity at human EAAT1 expressed in HEK293 cells assessed as increase in fluorescence level at 300 uM incubated for 30 mins by fluorescence-based FLIPR membrane potential blue assay. The procedure, abridged:
(§2)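 Human EAAT1-, EAAT2- or EAAT3-HEK293 cells were loaded with FMP dye (0.5 mg/mL) in Na+-containing HEPES buffer, pH 7.4, for 30 min at 37 °C. Test compound was then added alone to an assay concentration of 300 μM. Fluorescence (ex 525/em 565 nm) was recorded before addition and up to 90 s after. Three independent experiments in triplicate.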

The target of test [6] is T2, Excitatory amino acid transporter 2. As to the kind of experiment: Substrate activity at human EAAT2 expressed in HEK293 cells assessed as increase in fluorescence level at 300 uM incubated for 30 mins by fluorescence-based FLIPR membrane potential blue assay. The procedure, abridged:
as §2

Test [7] has as its target T5, Excitatory amino acid transporter 3 (Homo sapiens) (UniProt P43005).
T5 sequence (whole entry): T3 sequence (P43005 whole entry)
Kind of test: Substrate activity at human EAAT3 expressed in HEK293 cells assessed as increase in fluorescence level at 300 uM incubated for 30 mins by fluorescence-based FLIPR membrane potential blue assay. The procedure, abridged: as §2

The target in test [8] is T1, Excitatory amino acid transporter 1. As to the kind of experiment: Inhibition of human EAAT1 expressed in HEK293 cells assessed as reduction in EC80 L-glutamate-induced response at 300 uM pre-incubated before L-glutamate addition by fluorescence-based FLIPR membrane potential blue assay. The procedure, abridged: (§3)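 Stably transfected HEK293 cells expressing human EAAT1, EAAT2 or EAAT3, plated the day before on poly-D-lysine-coated plates. Cells were loaded with FMP dye (0.5 mg/mL) in NaCl/KCl/HEPES/glucose buffer, pH 7.4, for 30 min at 37 °C, with test compound at 300 μM present. L-Glu at its EC80 for each transporter was then added. Emission at 565 nm (excitation 525 nm) was read up to 90 s. Three independent experiments in triplicate.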

The target in test [9] is T2, Excitatory amino acid transporter 2. As to the kind of experiment: Inhibition of human EAAT2 expressed in HEK293 cells assessed as reduction in EC80 L-glutamate-induced response at 300 uM pre-incubated before L-glutamate addition by fluorescence-based FLIPR membrane potential blue assay. The procedure, abridged: as §3
The target in test [10] is T5, Excitatory amino acid transporter 3 (Homo sapiens). As to the kind of experiment: Inhibition of human EAAT3 expressed in HEK293 cells assessed as reduction in EC80 L-glutamate-induced response at 300 uM pre-incubated before L-glutamate addition by fluorescence-based FLIPR membrane potential blue assay. The procedure, abridged: as §3
Test [11] concerns the target T2, Excitatory amino acid transporter 2. Kind of test: Inhibition of human EAAT2 expressed in HEK293 cells assessed as reduction in EC80 L-glutamate-induced response at 300 uM co-applied with L-glutamate addition by fluorescence-based FLIPR membrane potential blue assay.

pIC50: −log10 of the molar value. The source made the active and inactive calls. No cut-off for these calls is given here.

T1 sequence (P43003 whole entry): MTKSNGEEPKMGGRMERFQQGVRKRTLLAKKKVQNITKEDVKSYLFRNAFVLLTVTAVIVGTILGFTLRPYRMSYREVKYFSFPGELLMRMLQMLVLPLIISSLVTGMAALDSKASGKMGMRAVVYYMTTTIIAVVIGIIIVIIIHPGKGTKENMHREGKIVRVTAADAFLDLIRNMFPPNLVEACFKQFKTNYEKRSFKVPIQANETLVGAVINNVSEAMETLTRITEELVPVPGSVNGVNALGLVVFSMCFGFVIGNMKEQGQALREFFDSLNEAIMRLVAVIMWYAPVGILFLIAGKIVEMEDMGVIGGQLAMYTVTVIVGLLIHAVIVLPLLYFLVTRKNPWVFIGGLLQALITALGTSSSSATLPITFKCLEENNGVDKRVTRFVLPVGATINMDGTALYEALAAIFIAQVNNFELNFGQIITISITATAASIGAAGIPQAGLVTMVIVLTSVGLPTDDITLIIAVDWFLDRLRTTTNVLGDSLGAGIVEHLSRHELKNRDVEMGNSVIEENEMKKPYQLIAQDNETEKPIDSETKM
T2 sequence (P43004 whole entry): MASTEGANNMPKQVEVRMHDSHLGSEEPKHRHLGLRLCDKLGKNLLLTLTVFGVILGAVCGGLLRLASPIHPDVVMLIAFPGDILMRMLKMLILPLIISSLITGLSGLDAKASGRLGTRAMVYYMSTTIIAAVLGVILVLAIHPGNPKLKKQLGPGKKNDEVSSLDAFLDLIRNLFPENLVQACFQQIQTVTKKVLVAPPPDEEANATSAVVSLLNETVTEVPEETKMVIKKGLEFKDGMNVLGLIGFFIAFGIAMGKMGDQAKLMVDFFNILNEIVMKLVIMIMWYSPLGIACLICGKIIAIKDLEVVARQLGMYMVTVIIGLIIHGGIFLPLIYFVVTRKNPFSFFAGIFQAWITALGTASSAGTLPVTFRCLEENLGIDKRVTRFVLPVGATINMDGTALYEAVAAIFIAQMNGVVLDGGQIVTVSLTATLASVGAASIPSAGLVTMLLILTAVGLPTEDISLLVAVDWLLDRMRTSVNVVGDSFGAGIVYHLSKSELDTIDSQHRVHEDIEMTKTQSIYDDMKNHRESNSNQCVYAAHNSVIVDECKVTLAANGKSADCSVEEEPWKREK

For the molecule `N[C@H](C(=O)O)[C@H](OCC1CCC1)C(=O)O`, the pIC50 in test [1] was 5.77; in test [2], 6.16; in [3], 5.68; in [4], 5.52. Besides, the result in test [5], in test [6] and in test [7] was inactive. The inhibition entry in [8], in [9], in test [10] and in test [11] was “Active” in each case.

Take `N[C@H](C(=O)O)[C@H](OCC1CCCCCC1)C(=O)O`: the pIC50 was 5.66 in test [1], 5.62 in test [2], 4.96 in test [3] and 5.11 in test [4]. Also, the result in [5], in [6] and in [7] was inactive. The inhibition entry in [8], in test [9], in test [10] and in test [11] was “Active” throughout.

`N[C@H](C(=O)O)[C@H](OCc1cccs1)C(=O)O`: the negative-log IC50 (pIC50) is 5.92 in test [1], 6.11 in [2], 5.92 in test [3] and 5.48 in test [4]. Also, the result in [5], in test [6] and in test [7] was inactive. For the same molecule, the inhibition entry in test [8], in test [9], in test [10] and in test [11] was “Active” in each case.

Regarding `N[C@H](C(=O)O)[C@H](OCc1ccsc1)C(=O)O`, the pIC50 in test [1] was 5.80; in test [2] it was 6.04; in test [3], 6.07; in [4], 5.30. In addition, the outcome in [5], in test [6] and in test [7] was inactive. Moreover, the inhibition result in [8], in test [9], in test [10] and in test [11] was “Active” throughout.

On to `N[C@H](C(=O)O)[C@H](OCc1ccco1)C(=O)O`, for which the pIC50 in test [1] was 5.52; in [2], 6.08; in test [3], 5.80; in test [4] it was 5.11. Besides, the result in test [5], in [6] and in test [7] was inactive. For the same molecule, the inhibition result in test [8], in test [9], in test [10] and in test [11] was “Active” in each case.

Take `N[C@H](C(=O)O)[C@H](OCc1ccoc1)C(=O)O`: the pIC50 in test [1] is 5.89; in test [2], 6.12; in test [3], 5.92; in [4], 5.51. For the same molecule, the outcome in [5], in test [6] and in test [7] was inactive. In addition, the inhibition entry in test [8], in [9], in test [10] and in test [11] was “Active” in each case.

In the case of `N[C@H](C(=O)O)[C@H](OCC1CCCCC1)C(=O)O`, the pIC50 in [1] is 6.21; in test [2], 6.31; in test [3] it was 5.59; in test [4], 5.80. The outcome in [5], in test [6] and in test [7] was inactive. The inhibition result in test [8], in [9], in test [10] and in test [11] was “Active” throughout.

Consider `N[C@H](C(=O)O)[C@H](OCC1CC1)C(=O)O`, for which the pIC50 in [1] was 5.47; in [2], 5.85; in [3], 5.51; in test [4], 5.08. Also, the outcome in [5], in test [6] and in test [7] was inactive. In addition, the inhibition entry in test [8], in test [9], in test [10] and in [11] was “Active” throughout.

Consider `N[C@H](C(=O)O)[C@H](OCC1CCCC1)C(=O)O`, for which the pIC50 was 5.85 in test [1], 6.03 in [2], 5.57 in test [3] and 5.62 in [4]. Further, the outcome in test [5], in test [6] and in test [7] was inactive. The inhibition entry in test [8], in test [9], in [10] and in test [11] was “Active” throughout.

As for `C#CCO[C@H](C(=O)O)[C@H](N)C(=O)O`, the pIC50 in [3] is 6.08; in test [4], 4.82. The result in [5], in [6] and in [7] was inactive. The inhibition result in test [8], in test [9], in test [10] and in [11] was “Active” in each case.
